Here are results for 16 compounds from ChEMBL document CHEMBL3596109, “In vitro antiplasmodial activity of triazole-linked chloroquinoline derivatives synthesized from 7-chloro-N-(prop-2-yn-1-yl)quinolin-4-amine” (Bioorg Med Chem, 2015).

Assay [1] deals with Plasmodium falciparum. The assay is described as follows: Antiplasmodial activity against chloroquine-resistant asexual erythrocytic stage of Plasmodium falciparum Dd2 assessed as parasite growth inhibition by parasite lactate dehydrogenase assay. In kind it is functional, organism-based. The method, boiled down: (§1)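 Asexual erythrocytic cultures were maintained continuously by a modified Trager–Jensen method. Samples came from 20 mg/mL DMSO stocks and were serially diluted 2-fold in complete medium over 10 concentrations, from 100 µg/mL down to 0.20 µg/mL; some started at 1000 µg/mL. Reference drugs started at 100 ng/mL. Read-out was modified pLDH. IC50 came from full dose-response curves, run in triplicate on two occasions.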

For assay [2], the system named is Plasmodium falciparum. The assay is described as follows: Antiplasmodial activity against chloroquine-sensitive asexual erythrocytic stage of Plasmodium falciparum NF54 assessed as parasite growth inhibition by parasite lactate dehydrogenase assay. In kind it is functional, organism-based. The method, boiled down: as §1
For assay [3], the system named is Plasmodium falciparum. Description: Resistance index, ratio of IC50 for chloroquine-resistant asexual erythrocytic stage of Plasmodium falciparum Dd2 to IC50 for chloroquine-sensitive asexual erythrocytic stage of Plasmodium falciparum NF54. The format is functional.
For assay [4], the system named is Plasmodium falciparum. Description: Potency index, ratio of chloroquine IC50 to compound IC50 for chloroquine-resistant asexual erythrocytic stage of Plasmodium falciparum Dd2.

Bounds are passed on as bounds.

For the compound `Clc1ccc2c(NCc3cn(CCN4CCCCC4)nn3)ccnc2c1`, the results for the IC50 in the assay with Plasmodium falciparum [1] and with Plasmodium falciparum [2] were 51.6 nM and 10.2 nM, respectively. Besides, the “Ratio IC50” value in the assay with Plasmodium falciparum [3] is 5.1; in the assay on Plasmodium falciparum [4], 3.

Consider `CN(CCCn1cc(CNc2ccnc3cc(Cl)ccc23)nn1)c1ccccc1`, for which the IC50 in the assay on Plasmodium falciparum [1] was 165 nM; in the assay on Plasmodium falciparum [2], 305 nM. In the assay with Plasmodium falciparum [3], the “Ratio IC50” value came to 1.8.

Regarding `Clc1ccc2c(NCc3cn(CCCN4c5ccccc5CCc5ccccc54)nn3)ccnc2c1`, the half-maximal inhibitory concentration (IC50) in the assay on Plasmodium falciparum [1] stood at 74.1 nM; with Plasmodium falciparum [2], 64.3 nM. Moreover, the figures for the “Ratio IC50” value in the assay on Plasmodium falciparum [3] and with Plasmodium falciparum [4] were 1.2 and 3, respectively.

With `Clc1ccc2c(NCc3cn(CCN4CCCC4)nn3)ccnc2c1`, the 50% inhibitory concentration (IC50) with Plasmodium falciparum [1] stood at 69.3 nM; with Plasmodium falciparum [2], 16.2 nM. Besides, the “Ratio IC50” value in the assay with Plasmodium falciparum [3] was 4.3; in the assay on Plasmodium falciparum [4] it was 3.

With `C[C@H]1[C@H](OC(=O)CCC(=O)O)O[C@@H]2O[C@@]3(C)CC[C@H]4[C@H](C)CC[C@@H]1[C@@]24OO3` [ARTESUNATE], the results for the concentration for half-maximal inhibition (IC50) with Plasmodium falciparum [1] and in the assay on Plasmodium falciparum [2] were 24.2 nM and less than 5.2 nM, respectively. Also, the “Ratio IC50” value with Plasmodium falciparum [3] is reported as 4.6.

Take `CCN(CC)CCn1cc(CNc2ccnc3cc(Cl)ccc23)nn1`: the IC50 was 53.5 nM in the assay with Plasmodium falciparum [1] and 9.8 nM in the assay with Plasmodium falciparum [2]. Further, the “Ratio IC50” value came to 5.5 in the assay on Plasmodium falciparum [3] and 3 with Plasmodium falciparum [4].

Regarding `Clc1ccc2c(NCc3cn(CCCN4CCCC4)nn3)ccnc2c1`, the IC50 is 18.4 nM with Plasmodium falciparum [1] and 149 nM in the assay on Plasmodium falciparum [2]. In addition, in the assay with Plasmodium falciparum [3], the “Ratio IC50” value was determined as 8.1.

Regarding `CN(CCn1cc(CNc2ccnc3cc(Cl)ccc23)nn1)c1ccccc1`, the 50% inhibitory concentration (IC50) is 380 nM in the assay on Plasmodium falciparum [1] and 492 nM in the assay on Plasmodium falciparum [2]. Further, the “Ratio IC50” value with Plasmodium falciparum [3] is 1.3.

On to `CCN(CC)CCCn1cc(CNc2ccnc3cc(Cl)ccc23)nn1`, for which the IC50 is 1980 nM in the assay on Plasmodium falciparum [1] and 5330 nM in the assay with Plasmodium falciparum [2]. In the assay with Plasmodium falciparum [3], the “Ratio IC50” value was determined as 2.7.

As for `CN(CCn1cc(CNc2ccnc3cc(Cl)ccc23)nn1)Cc1ccccc1`, the IC50 in the assay with Plasmodium falciparum [1] is 151 nM; in the assay with Plasmodium falciparum [2], 216 nM. The “Ratio IC50” value in the assay on Plasmodium falciparum [3] is listed as 1.4.

For the compound `CN(CCCn1cc(CNc2ccnc3cc(Cl)ccc23)nn1)Cc1ccccc1`, the figures for the half-maximal inhibitory concentration (IC50) in the assay with Plasmodium falciparum [1] and with Plasmodium falciparum [2] were 50.8 nM and 15 nM, respectively. For the same compound, the “Ratio IC50” value in the assay with Plasmodium falciparum [3] turned out to be 3.4; in the assay with Plasmodium falciparum [4], 3.

On to `Clc1ccc2c(NCc3cn(CCN(Cc4ccccc4)Cc4ccccc4)nn3)ccnc2c1`, for which the IC50 in the assay on Plasmodium falciparum [1] was 78.6 nM; in the assay on Plasmodium falciparum [2] it was 140 nM. Further, the “Ratio IC50” value in the assay with Plasmodium falciparum [3] is reported as 0.6; in the assay with Plasmodium falciparum [4], 3.

As for `Clc1ccc2c(NCc3cn(CCN4CCOCC4)nn3)ccnc2c1`, the IC50 in the assay on Plasmodium falciparum [1] came out at 1300 nM; in the assay with Plasmodium falciparum [2], 1760 nM. For the same compound, in the assay on Plasmodium falciparum [3], the “Ratio IC50” value is reported as 1.4.

As to `Clc1ccc2c(NCc3cn(CCCN4CCCCC4)nn3)ccnc2c1`, the IC50 in the assay on Plasmodium falciparum [1] is 8.9 nM; with Plasmodium falciparum [2], 123 nM. The “Ratio IC50” value in the assay with Plasmodium falciparum [3] is on record as 14.

For the compound `Clc1ccc2c(NCc3cn(CCCN4CCOCC4)nn3)ccnc2c1`, the IC50 in the assay on Plasmodium falciparum [1] amounted to 77.7 nM; with Plasmodium falciparum [2], 261 nM. In addition, the “Ratio IC50” value with Plasmodium falciparum [3] was determined as 3.3.

As for `Clc1ccc2c(NCc3cn(CCCN(Cc4ccccc4)Cc4ccccc4)nn3)ccnc2c1`, the IC50 in the assay with Plasmodium falciparum [1] is 114 nM; with Plasmodium falciparum [2], 2240 nM. Besides, the “Ratio IC50” value with Plasmodium falciparum [3] is reported as 20.
